# Screens: PubChem BioAssay, several laboratories
# A selection: hits, their analogues and other compounds. The true share with any hit is near 5.5%.
# Cl transport mod = KCC2 (human) Cl- transport modulation | Q9H2X9 | KCC2 cells, thallium flux FluoZin-2 fluorescence | B-score of Tl+ flux slope (higher = more flux/activation; lower = inhibition) at 10 µM | actives 2.2% (n = 190,000);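 active means thallium flux slope and its plate-corrected score both differing from the plate sample mean at a set confidence after two filtering rounds, in either direction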;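 further: slope of fluorescence scaled to starting intensity during 10 to 20 s after thallium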
# WT yeast gro inh = growth inhibition of WT yeast, mitochondrial fusion screen. AID 1362. mitochondrial fusion phenotypic screen, WT strain. inhibition, % at 10 µM. actives 2.1% (n = 190,000); in the data active means inhibition above about 58%; tested in S. cerevisiae
# BB579 growth dn = reduces growth of yeast BB579 in restrictive medium. inhibition, % at 10 µM. AID 804. actives 0.51% (n = 140,000). S. cerevisiae BB579 growth, OD615, 48 h;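 active means inhibition above a set limit, 3 SD over the mean compound inhibition, cut at about 44% in these data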
#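 System: Saccharomyces cerevisiae DeaD strain BB579, replicative lifespan model yeast | Buffer or medium: Restrictive glucose-based CSMM-D medium | Times: 4 h preincubation and 48 h exposure at 30 °C | Detection: OD615 turbidity measurement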
# RAM inhibit = blocks the yeast RAM network; S. cerevisiae dse1pr::URA3 reporter, 5-FOA growth OD615, 2 d; analog-sensitive cbk1-as2 kinase mutant strain; inhibition, % at 50 µM; actives 1.8% (n = 190,000); AID 868;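 active means inhibition above a set limit, 3 SD over mean compound inhibition, cut at about 8.4% in these data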;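 further: 0% = DMSO-only wells with no growth and 100% = 10 µM 1-NA-PP1 full growth; inhibition rescues growth on 5-FOA so higher OD means more RAM inhibition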
# Yeast lifespan up = extends the lifespan of yeast; S. cerevisiae growth with nicotinamide, OD615; deaD strain in restrictive glucose medium; inhibition of the nicotinamide effect, % at 10 µM; actives 0.68% (n = 130,000);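 active means inhibition above a set limit, placed 3 SD over the median of all compounds, cut at about 26% in these data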;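 further: 0% = nicotinamide-treated wells and 100% = cells grown without nicotinamide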
#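 Test system: DeaD-strain S. cerevisiae / Buffer or medium: restrictive glucose medium / Also added: nicotinamide 1.5 mM / Doses: one concentration, 10 µM, DMSO 0.25% / Schedule: 48 h at 30 °C / Signal: OD615 measurement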
# Numbers without * were called inactive; . = no result given.
SMILES,Cl transport mod,WT yeast gro inh,BB579 growth dn,RAM inhibit,Yeast lifespan up
CC(C)(Oc1ccc(Cl)cc1)C(=O)NCc1ccc(S(N)(=O)=O)cc1,0.043,9,.,3,.
CN(C(=O)CSc1nc2c(cnn2-c2ccccc2)c(=O)[nH]1)C1CCS(=O)(=O)C1 (configuration not stated),0.062,-2,.,4,.
CCC(C)(C)n1nnnc1CN1CCc2ccccc21,0.89,1,-12,2,10
O=c1c2cc(N3CCOCC3)ccc2[nH]c(=S)n1Cc1ccccc1Cl,0.7,19,.,8.5*,.
CN(c1ccc(O)cc1)c1nc(-c2cccs2)cs1,-2.8,67*,.,-1,.
COc1ccccc1N1CCN(C(=O)c2oc3ccc(Br)cc3c2C)CC1,0.45,79*,-20,2,10
O=C(N/N=C/c1ccco1)c1cc([N+](=O)[O-])cc([N+](=O)[O-])c1,5,5,-16,0,0
CC(=O)C(Cc1ccccc1)NC(=O)CN1CCN(Cc2ccccc2)CC1 (configuration not stated),-0.18,11,.,-1,.
COc1ccccc1NS(=O)(=O)c1cccc(NC(=O)c2ccc3ccccc3n2)c1,0.61,30,-17,5,-5
CC(=O)c1c(N2CCN(C)CC2)[nH]c(-c2ccccc2)nc1=S,2.6,-6,-37,1,-18
Cc1cc2nc(-c3ccc(SCc4ccccn4)nc3)[nH]c2cc1C,-0.83,-6,.,3,.
Cc1cccc(NC(=O)N2CCN(Cc3ccc(Cl)cc3)CC2)c1,-2.6,8,.,0,.
COc1ccccc1C1CN(c2ccc(F)cc2F)N=C1c1cccs1 (configuration not stated),-1.3,79*,-79,3,-16
C(=C\c1ccccc1)/CN1CCN(c2ncnc3c2oc2ccccc23)CC1,.,67*,-45,2,-7
O=C(CSc1ccc(F)cc1)Nc1ccccc1Br,-0.36,11,.,11*,.
CCOc1ccc(/C=N/NC(=O)c2c(-c3ccccc3)noc2C)cc1,-0.56,-9,-30,11*,8
Cc1cc2c(=O)oc(-c3ccc(Br)cc3)nc2s1,0.33,.,.,.,.
CC(=O)CCCCn1c(=O)c2c(ncn2C)n(C)c1=O,-0.6,1,-47,0,-15
COc1ccc(/C=C/C(=O)NCC(c2ccc(F)cc2)N2CCOCC2)cc1OC (configuration not stated),-0.47,.,.,.,.
O=C(NC(=S)Nc1ccccc1)c1ccc(-c2ccccc2)cc1,1.7,8,-17,9.4*,8
CCOc1cc(Br)c(Br)c(C=Nc2ccc(NC(C)=O)cc2)c1O,-0.63,-4,-13,-1,49*
O=C(N/N=C\c1cc(Br)c(Br)o1)c1cncc(Br)c1,16*,4,-40,6,-1
CC(C)SC1=NC(C)(C)C=C(/C=C/c2ccc(Cl)cc2Cl)N1,-0.042,77*,-38,-1,-5
CC(=O)N1CCN(C(=O)CSc2nc3c(cnn3-c3ccccc3)c(=O)[nH]2)CC1,-0.5,11,-21,1,-4
Cc1c(C(=O)Nc2ccc(F)cc2)cn2c(nc3ccccc32)c1C#N,-1,.,.,.,.
SMILES,Cl transport mod,WT yeast gro inh,BB579 growth dn,RAM inhibit,Yeast lifespan up
O=C(/C=C/c1ccccc1[N+](=O)[O-])N1CCN(c2ccccc2F)CC1,-1.5,0,.,8.5*,.
COC(=O)c1cc(NC(=O)CN(c2cccc(OC)c2)S(=O)(=O)c2ccccc2)ccc1Cl,-1.3,25,-13,8.9*,2
O=C(CCCOc1ccc(Cl)cc1Cl)N1CCCc2ccccc21,-0.6,75*,-22,1,-13
O=C(NC1CC1)c1ccc2c(Cl)c3c(nc2c1)CCCC3,-0.37,7,.,2,.
Cc1cc(-c2ccccc2)nc(N(C)N)c1S(C)(=O)=O,-0.65,9,.,-1,.
CCOC(=O)CSc1nc2sc(C)c(C)c2c(=O)[nH]1,-1.5,17,-16,1,-26
O=C(C1=C[C@@H](c2ccc(C(F)(F)F)cc2)C[C@@H](OCc2ccc(CO)cc2)O1)N1CCOCC1,-0.045,8,.,9.0*,.
Cc1cc(-c2ccccc2)nc(-c2ccccc2)c1C,0.0099,78*,.,1,.
COc1cccc(-c2nnc(NC(=O)c3ccc(Cl)s3)o2)c1,151*,62,19,0,7
CC(NC(=O)Nc1ccc(Cl)cc1)C(c1cccs1)N1CCOCC1 (configuration not stated),.,-4,49*,0,-7
COc1ccc(OCC(=O)NNC(=O)c2cccc(S(=O)(=O)N(C)C)c2)cc1,1.4,-10,-26,0,31*
COc1ccc(-c2nnc(NC(=O)c3ccc(S(=O)(=O)N4COCC4(C)C)cc3)o2)cc1,8.2*,4,-30,5,-7
O=C(C1=C[C@H](c2ccc3c(c2)OCO3)C[C@H](OCc2ccc(CO)cc2)O1)N1CCOCC1,1,7,.,10*,.
Cc1ccnc(NS(=O)(=O)c2ccc(NC(=O)c3ccc(S(=O)(=O)N4CC(C)OC(C)C4)cc3)cc2)n1 (configuration not stated),-0.58,-12,-60,4,5
COc1ncccc1-c1nnn(-c2ccc(Cl)c(Cl)c2)n1,-0.058,22,.,8.8*,.
COc1c(Cl)cc(C(=O)Nc2ccccc2-c2ccccc2)cc1Cl,.,10,-26,8.7*,-28
CNS(=O)(=O)c1cc(N(C)S(=O)(=O)c2ccc(C)cc2)c(C)cc1C,-0.53,-28,.,10*,.
COc1cccc(CN(C)C(=S)Nc2ccc(C)c(C)c2)c1,-0.74,49,.,0,.
Cc1ccc(NC(=O)NC(=O)CSc2nnc(-c3ccc(Cl)cc3Cl)n2N)c(C)c1,-1.5,-9,-20,4,-3
CN(c1ccc(C(=O)NCC2CCCO2)cc1)S(=O)(=O)c1ccccc1 (configuration not stated),0.13,9,-36,2,-9
NC(N)=N/N=C/c1ccc(OCc2ccccc2Cl)cc1,.,62*,17,3,-29
CCOc1cccc(C(=O)NC(=S)Nc2ccc(N3CCCC3)cc2)c1,.,31,-83,11*,-9
NC(=O)c1cc(Br)cc2c3c([nH]c12)CCCC3,.,66*,-24,-1,-7
CCCn1ncc(CN2CCC(N3CCC(C(=O)N4CCOCC4)CC3)CC2)c1C,-0.44,-10,.,1,.
O=[N+]([O-])c1ccc(/C=N/n2c(CO)nc3ccccc32)s1,-0.073,11,-39,2,-2
O=C(COc1ccc2ccccc2c1Br)NNC(=O)Nc1ccccc1,.,-10,-22,5,-9
COc1ccc(NC(=O)CC2(CC(=O)O)CCCC2)cn1,-0.35,3,.,0,.
Cc1ccc(Nc2nc(N)nc(CSc3nc4ccccc4s3)n2)cc1,-2.4,86*,-71,9.8*,-20
